Screens: PubChem BioAssay, several laboratories
SKKanGAS inh – inhibitors of SKKanGAS S. pyogenes growth in kanamycin (SK-promoter or general growth effect). BacTiter-Glo, 6 h. inhibition, % at 7.5 µM. actives 1.3% (n = 300,000). AID 1662;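 active = mean replicate score, as percent of positive control median, at least 50; inconclusive = mean below 50 but one replicate at or above 50; inactive = mean and every replicate below 50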;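 also: strain carries kanamycin resistance gene driven by streptokinase promoter and grows in 40 µg/ml kanamycin; loss of luminescence reflects streptokinase promoter inhibition or plain growth inhibition; 0% = median of DMSO wells and 100% = positive control at its reference dose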
UPR XBP1 act – adaptive UPR (XBP1) activation; CHO-XBP1 luciferase reporter, IRE1-XBP1 UPR activation, luminescence; percent of tunicamycin response, DMSO as zero; activation, % at 20 µM; actives 0.33% (n = 330,000); AID 463104;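 active = versus positive control, 20 µM dose yields 30% or more activation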;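 also: 100% = tunicamycin at 10 µg/mL and 0% = DMSO only wells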
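Test system: CHO-XBP1 luciferase reporter cells | Buffer or medium: Serum-containing F12 medium, 10% FBS | Schedule: 6 h compound exposure at 37 °C, 5% CO2 | Detection: Steady-Glo luciferase glow luminescence, 10 min after reagent addition | Read-out basis: Activation, % of tunicamycin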
Beta cell apopt – blocks beta cell apoptosis. protection from apoptosis, % (test concentration not listed). actives 0.8% (n = 300,000). INS-1E cytokine-induced death, ATP luminescence, 48 h; percent of positive-control rescue, neutral wells zero;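 active = Every replicate reaches about 75%, or at least half do and their mean reaches it too, limit read from the data; inconclusive = At least half of replicates reach the limit but their mean does not; inactive = Under half of replicates reach the limit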;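 also: 0% = cytokine-treated negative control wells and 100% = positive control rescue; higher means more ATP so stronger rescue from cytokine killing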
Mdm2 MdmX PPI – inhibitors of human Mdm2/MdmX interaction; O15151+Q00987; SaOS-2 split-luciferase Mdm2/MdmX complementation, luminescence; inhibition, % at 8 µM; actives 3% (n = 330,000); AID 485346;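 active = inhibition of at least 50% at 8 µM in the primary screen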
CSC inhib – cancer stem cell inhibition. AID 2717. inhibition, % at 7.5 µM. cancer stem cell-like cells viability, luminescence. actives 1.1% (n = 300,000); in the data active = inhibition above about 75%; inconclusive = no clear call, values can overlap the other calls; tested in HMLE shEcad cells
CHOP UPR activ – activators of apoptotic arm of unfolded protein response (CHOP) | CHO-CHOP luciferase reporter, UPR activation, luminescence; percent of tunicamycin response over DMSO baseline | activation, % at 10 µM | actives 0.34% (n = 330,000);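 active = at 10 µM dose, activation of 40% or more, normalized to positive control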;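 also: 100% = tunicamycin at 10 µg/mL and 0% = DMSO alone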
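Material: CHO-CHOP cells, stable luciferase reporter of PERK-eIF2a-CHOP signalling; quantity: 500 reporter cells seeded per well; buffer or medium: F12 medium containing 10% fetal bovine serum; compound: one dose, 10 µM in 0.5% DMSO; incubation: 6 h compound treatment, 37 °C; measured by: Steady-Glo luciferase luminescence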
Mdm2 MdmX conf – confirmation of human Mdm2/MdmX interaction inhibitors | Mdm2-MdmX binding, luminescent assay | actives 55% (n = 10,000) | inhibition, % at 8 µM | shares compounds with Mdm2 MdmX PPI; in the data active = inhibition above about 40%
FLuc counter – full-length luciferase inhibition in Mdm2/MdmX counter-screen; inhibition, % at 8 µM; actives 77% (n = 6,200); shares compounds with Mdm2 MdmX PPI; SaOS-2 full-length luciferase counterscreen, luminescence;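 active = mean inhibition at 8 µM reaching about 37%, which flags the compound as non-specific, limit read from the data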;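 also: p53-null SaOS-2 cells with luciferase driven by a doxycycline-inducible promoter; compound on cells about two nights before reading with doxycycline added after day one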
* marks the source's active call; other numbers are inactive results. Most compounds without a hit are left out; they make up all but 4.8% or so of the library.

What do the screens show for `O=C1CC(c2cccc([N+](=O)[O-])c2)c2cc3c(cc2N1)CCC3` (stereo not drawn)?
SKKanGAS inh: -4; UPR XBP1 act: -1; Beta cell apopt: 10; Mdm2 MdmX PPI: 31; CSC inhib: 41; CHOP UPR activ: -3

Results for COc1cc(NC(=O)CSc2ccc(-c3ccccn3)nn2)cc(OC)c1 ?
SKKanGAS inh: -3; UPR XBP1 act: -4; Beta cell apopt: 30; Mdm2 MdmX PPI: 65*; CSC inhib: -13; CHOP UPR activ: 0; Mdm2 MdmX conf: 59*; FLuc counter: 57*

Results for N/C(=N\OC(=O)c1ccc2ccccc2c1)c1ccccc1Cl ?
SKKanGAS inh: 8; UPR XBP1 act: 0; Beta cell apopt: -6; Mdm2 MdmX PPI: 100*; CSC inhib: -7; CHOP UPR activ: 9; Mdm2 MdmX conf: 68*; FLuc counter: 77*

Results for CCc1ccccc1N(CC)C(=O)C1CCN(c2ncnc3c2nc2n3CCCCC2)CC1 ?
SKKanGAS inh: 2; UPR XBP1 act: 7; Beta cell apopt: 12; Mdm2 MdmX PPI: 64*; CSC inhib: -14; CHOP UPR activ: 2; Mdm2 MdmX conf: 7

What do the screens show for `COc1cc(/C=N/NC(=O)Cc2cccs2)c([N+](=O)[O-])cc1OC`?
SKKanGAS inh: 0; UPR XBP1 act: 2; Mdm2 MdmX PPI: 1; CSC inhib: -6; CHOP UPR activ: -2

What do the screens show for `COc1ccc(S(=O)(=O)N(C)C[C@H]2Oc3c(NC(=O)Nc4ccc(C(F)(F)F)cc4)cccc3C(=O)N([C@H](C)CO)C[C@@H]2C)cc1`?
UPR XBP1 act: 5; Beta cell apopt: 13; Mdm2 MdmX PPI: 52*; CSC inhib: 50; CHOP UPR activ: 4; Mdm2 MdmX conf: 22

How did CC(C)c1c(C#N)c(N)nc(SCC(=O)c2cc3ccccc3oc2=O)c1C#N do in these assays?
SKKanGAS inh: 14; UPR XBP1 act: -2; Beta cell apopt: -2; Mdm2 MdmX PPI: 26; CSC inhib: 3; CHOP UPR activ: -1

Results for COc1ccc(CN([C@H](C)CO)S(=O)(=O)N(Cc2ccccc2)[C@H](CO)C(C)C)cc1 ?
UPR XBP1 act: -1; Beta cell apopt: -5; Mdm2 MdmX PPI: -13; CSC inhib: -5; CHOP UPR activ: 0

What do the screens show for `CCn1c(SCC(=O)Nc2oc(-c3ccccc3)c(-c3ccccc3)c2C#N)nnc1-c1ccco1`?
SKKanGAS inh: inconclusive; UPR XBP1 act: -2; Beta cell apopt: -1; Mdm2 MdmX PPI: 18; CSC inhib: 2; CHOP UPR activ: 0

What do the screens show for `COc1ccc(NC(=O)c2cc(CN3C(=O)c4ccccc4C3=O)ccc2OC)cn1`?
SKKanGAS inh: 4; UPR XBP1 act: 5; Beta cell apopt: -3; Mdm2 MdmX PPI: 53*; CSC inhib: 23; CHOP UPR activ: -1; Mdm2 MdmX conf: 9

How did Oc1ccc(Nc2nc(N3CCCC3)c3ccccc3n2)cc1 do in these assays?
SKKanGAS inh: 4; UPR XBP1 act: 2; Beta cell apopt: 99*; Mdm2 MdmX PPI: 85*; CHOP UPR activ: -2; Mdm2 MdmX conf: 16

How did Cc1ccc(C2CC(c3cccs3)=NN2C(=O)CCl)cc1 (stereo not drawn) do in these assays?
SKKanGAS inh: 10; UPR XBP1 act: -7; Beta cell apopt: -10; Mdm2 MdmX PPI: 100*; CSC inhib: 29; CHOP UPR activ: 2; Mdm2 MdmX conf: 96*; FLuc counter: 53*

Results for COc1ccccc1OCCNC(=O)c1ccc(C)o1 ?
SKKanGAS inh: -8; UPR XBP1 act: -3; Beta cell apopt: -2; Mdm2 MdmX PPI: 9; CSC inhib: -7; CHOP UPR activ: 3

What do the screens show for `COCCCNCC#CCOc1ccc(OC)cc1`?
SKKanGAS inh: 3; UPR XBP1 act: 6; Beta cell apopt: -1; Mdm2 MdmX PPI: 100*; CSC inhib: -29; CHOP UPR activ: 0; Mdm2 MdmX conf: -1

What do the screens show for `COc1ccc(-c2nc3c(c(SCC(=O)N4CCOCC4)n2)Cc2c(CO)cnc(C)c2O3)cc1`?
SKKanGAS inh: 12; UPR XBP1 act: 2; Beta cell apopt: 3; Mdm2 MdmX PPI: 58*; CSC inhib: 8; CHOP UPR activ: 4; Mdm2 MdmX conf: 28

How did CCCNC(=O)c1ccc2c(=O)c(O)c(-c3cccc(Br)c3)[nH]c2c1 do in these assays?
SKKanGAS inh: 0; UPR XBP1 act: 1; Beta cell apopt: 98*; Mdm2 MdmX PPI: 53*; CSC inhib: 125*; CHOP UPR activ: -1; Mdm2 MdmX conf: 70*; FLuc counter: 31

How did COc1ccc(Nc2nc(N3CCOCC3)nc(N3CCOCC3)n2)cc1Cl do in these assays?
SKKanGAS inh: 4; UPR XBP1 act: 2; Mdm2 MdmX PPI: 61*; CSC inhib: 4; CHOP UPR activ: 0; Mdm2 MdmX conf: 22

What do the screens show for `Cc1[nH]c(=O)c(C#N)c(C)c1CCC(=O)NCc1cccc(C(F)(F)F)c1`?
SKKanGAS inh: -2; UPR XBP1 act: -1; Beta cell apopt: -9; Mdm2 MdmX PPI: 26; CSC inhib: 7; CHOP UPR activ: -1

How did CN1CCC(=O)N(CCOc2ccccc2)CC1 do in these assays?
SKKanGAS inh: 3; UPR XBP1 act: 1; Beta cell apopt: -1; Mdm2 MdmX PPI: -5; CSC inhib: -4; CHOP UPR activ: -1

What do the screens show for `CC1=C(C(=O)OCc2ccc3c(c2)OCO3)C(c2cccc([N+](=O)[O-])c2)NC(=O)N1` (stereo not drawn)?
SKKanGAS inh: -2; UPR XBP1 act: 0; Beta cell apopt: -1; Mdm2 MdmX PPI: 50; CSC inhib: 8; CHOP UPR activ: -2; Mdm2 MdmX conf: 70*; FLuc counter: 45*

What do the screens show for `Cc1ccc(S(=O)(=O)N2[C@@H](c3ccc(F)cc3)C(C(=O)O)=CC[C@H]2c2cccs2)cc1`?
UPR XBP1 act: 1; Beta cell apopt: -3; Mdm2 MdmX PPI: 4; CSC inhib: 7; CHOP UPR activ: -2
